# ABCB1 block: inhibitors of human ABCB1 transporter, ABCG2 counter-screen; P08183; CCRF-Adr cells, JC-1 efflux, flow cytometry; inhibition, % at 6.6 µM; 0.067% of 190,000 active; AID 1326; in the data active means inhibition above about 40%;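 further: 0% = vehicle and 100% = reference inhibitor; higher value means more JC-1 retained so stronger ABCB1 efflux block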
# ABCG2 inh: blocks JC-1 efflux by human ABCG2 transporter; Q9UNQ0; IgMXP3 cells, flow cytometry; 0.1% of 190,000 active; inhibition, % at 6.6 µM; AID 1325;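 active means inhibition above 80%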;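 further: 0% = DMSO and 100% = nicardipine control wells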
#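 Test system: IgMXP3 (ABCG2) plus far-red-tagged CCRF-Adr (ABCB1) cells. Reagent: JC-1 dye as substrate. Timing: 10 min exposure at 25 °C with rotation, no wash. Measured by: flow cytometric JC-1 green MFI at 530 nm. Read-out: percent efflux inhibition, scaled nicardipine 100% to DMSO 0%. Control set: nicardipine and DMSO wells.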
# Tn6 DDE FP: inhibitors of Tn6 peptide binding to human fibrin DD(E); Fibrin DD(E) TRITC-Tn6 fluorescence polarization displacement; inhibition, % at 8.3 µM; 0.21% of 370,000 active; AID 720509;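 active means inhibition above a per-campaign cutoff: mean of compounds within control limits plus 3 SD, cut at about 15% in these data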;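 further: 0% = median of all compound wells on the plate and 100% = blocking peptide control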
# Target sequence (P02675 whole entry, looked up): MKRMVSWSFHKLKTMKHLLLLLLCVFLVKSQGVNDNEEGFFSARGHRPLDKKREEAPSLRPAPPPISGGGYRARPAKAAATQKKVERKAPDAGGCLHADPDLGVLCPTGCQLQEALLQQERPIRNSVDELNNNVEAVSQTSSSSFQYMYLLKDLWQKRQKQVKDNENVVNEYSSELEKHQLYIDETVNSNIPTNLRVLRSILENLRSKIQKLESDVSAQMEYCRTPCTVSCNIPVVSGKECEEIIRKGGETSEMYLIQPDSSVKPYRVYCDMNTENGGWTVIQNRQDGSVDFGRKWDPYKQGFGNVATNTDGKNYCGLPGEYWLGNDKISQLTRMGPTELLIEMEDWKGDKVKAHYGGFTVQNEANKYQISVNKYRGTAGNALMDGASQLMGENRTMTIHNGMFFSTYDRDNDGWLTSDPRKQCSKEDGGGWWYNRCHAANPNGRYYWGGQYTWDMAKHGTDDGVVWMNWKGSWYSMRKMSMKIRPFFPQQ
# DDE Tn7 FP inh: DD(E)-Tn7 binding inhibition, primary FP screen. 0.13% of 370,000 active. P02675. AID 720508. inhibition, % at 8.3 µM. FP displacement of FITC-Tn7 peptide from fibrin DD(E); 0% = median of compound wells per plate;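 active means inhibition above the mean of compounds falling within the control limits plus 3 SD of them, cut at about 14% in these data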;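 further: 0% = plate median of compound wells and 100% = 10 µM Aha-Tn7 peptide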
#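 Assay system: human fibrin DD(E). Input: DD(E) 2 µM final. Medium: Tris buffer with calcium and detergent, pH 7.8. Compound dosing: single point at 8.3 µM. Timing: 10 min plus 3 h, room temperature. Technique: fluorescence polarization of the labelled Tn7 tracer. Read-out: percent inhibition. Replicates: singlicate testing.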
# Ins promoter up: MIN6 insulin promoter up-regulation | 0.3% of 190,000 active | MIN6 insulin promoter-GFP reporter, high-content imaging; hits give high values | AID 1625 | z-score at 5 µM;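 active means z-score above 3 at 5 µM with at least 500 cells counted in the well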
# GRK2 aptamer HTS: blocks RNA aptamer binding to human GRK2; P25098; bead flow cytometry, FAM-aptamer displacement from GRK2; inhibition of aptamer binding, % at 10 µM; 0.59% of 330,000 active; AID 488847;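 active means inhibition of aptamer binding above 40%, roughly 3 SD of noise, on plates passing a quality check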;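 further: median bead fluorescence of bound FAM aptamer so fluorescent compounds give negative values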
# GRK2 CP1: confirmation of human GRK2 inhibitors displacing RNA aptamer; shares compounds with GRK2 aptamer HTS; bead-bound GRK2, FAM-aptamer displacement, flow cytometry; aptamer displacement, % at 10 µM; 4% of 2,000 active; AID 504451;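 active means aptamer displacement above 40%, near three times the noise of non-fluorescent compounds, on plates passing quality checks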;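 further: negative values mostly reflect intrinsic compound fluorescence rather than true enhancement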
# FAM quench CP1: counter-screen for GRK2 aptamer inhibitors: fluorescent aptamer quenchers | AID 504580 | Carboxyfluorescein RNA aptamer on beads, flow cytometry quenching; hits give low values | fluorescence response (% of DMSO), % at 10 µM | shares compounds with GRK2 aptamer HTS | 2,000 tested, under 10 active;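 active means compounds that quench the bead-bound fluorescent RNA probe, cutting fluorescence to under half of the solvent control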;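 further: counterscreen run without GRK2 so only probe quenching by compound is measured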
# Starred values were filed as active, the others as inactive; · = not tested or not shown. The list is not random: actives were taken first. Their share in the collection is about 0.99%.
SMILES,ABCB1 block,ABCG2 inh,Tn6 DDE FP,DDE Tn7 FP inh,Ins promoter up,GRK2 aptamer HTS,GRK2 CP1,FAM quench CP1
CC(OC(=O)c1ccc([N+](=O)[O-])s1)C(=O)NC1CCCCC1C (centres undefined),·,·,8.6,1.8,·,33.0,2.5,96.4
O=C(CCN1C(=O)C2CC=CCC2C1=O)Nc1cccc(S(=O)(=O)N2CCCCC2)c1 (centres undefined),·,·,-10.7,-12.9,·,1.0,-8.0,107.9
CCN(CCNC(=O)C1CCN(S(=O)(=O)CC)CC1)c1ccccc1,0.7,5.8,-1.4,1.9,0.75,3.0,·,·
COc1cc(C(=O)OC(C)C(=O)NC2CCCCC2C)c([N+](=O)[O-])cc1OC (centres undefined),·,·,-1.3,-6.7,·,0.0,·,·
Cc1ccc(C)c(S(=O)(=O)NCCCc2ccccc2)c1,·,·,1.4,0.2,·,81.0*,0.4,109.2
COc1cc(/C=C(/NC(C)=O)C(=O)O)cc(Cl)c1OCc1ccc(Br)cc1,·,·,3.4,0.6,1.35,80.0*,4.3,94.1
CC1CCN(S(=O)(=O)c2ccc(C(=O)OC(C)C(=O)NC3CCCCC3C)cc2)CC1 (centres undefined),·,·,-2.5,-6.4,·,0.0,-22.8,97.9
COc1cc(N(C)C)ccc1C=c1c2ccccc2n2c1cc(-c1ccccc1)[n+]2C,·,·,-9.3,-1.3,·,·,·,·
CCCCCC[C@@H](CN(CCCC)S(C)(=O)=O)c1ccccc1,·,·,12.3,9.1,·,·,·,·
C#CCn1c(=O)cc(C)c2ccccc21,-0.9,-1.9,7.3,-5.4,-0.21,47.0*,1.5,101.5
CCCn1c(=N)c(C(=O)NCc2ccc3c(c2)OCO3)cc2c(=O)n3cccc(C)c3nc21,4.8,9.9,2.1,1.6,-0.62,78.0*,-2.4,93.5
COc1ccc(CC(=O)NNC(=O)COc2ccc(F)cc2)cc1S(=O)(=O)N1CCOCC1,·,·,4.5,8.6,·,41.0*,-3.8,94.6
COc1ccc(-c2cc(NC(=O)Cc3c[nH]c4ccccc34)ccc2Nc2cccnc2)c(OC)c1,·,·,-6.1,-4.1,·,·,·,·
NC(=O)[C@H]1CC2(CC(c3cccc(NC(=O)CC(c4ccccc4)c4ccccc4)c3)=NO2)CN1C(=O)CC(c1ccccc1)c1ccccc1 (some centres undefined),·,·,-4.2,-5.9,0.71,2.0,·,·
O=C(NCC1COc2ccccc2O1)c1ccc(NC(=O)c2c(Cl)cccc2Cl)cc1 (centres undefined),·,·,-0.5,1.8,·,·,·,·
C=CCOC(=O)N1CCN(C(=O)c2ccc3nc(C)n(C4CCCC4)c3c2)CC1,·,·,-0.5,7.0,·,·,·,·
COC(=O)[C@]12C[C@H](CC(=O)NCc3ccc(OC)c(OC)c3)C(=O)N(Cc3ccco3)C1=C[C@H](C(C)C)O[C@@H]2C1CC1,·,·,-5.8,-8.0,·,·,·,·
O=C(CN1C(=O)c2cccnc2Oc2ccc(Cl)cc21)N1CCCCCC1,·,·,1.8,-2.0,·,1.0,·,·
Cc1cccc(C(=O)NNC(=O)c2ccccc2C)c1,0.5,5.9,-3.1,-1.7,0.53,1.0,·,·
Cc1ccc([C@H]2C[C@@H](O)[C@H](n3cc(-c4ccc(F)cc4)nn3)CN2C(=O)c2cccs2)cc1,·,·,-5.8,3.4,·,·,·,·
Cc1cccc(N2CC(C(=O)Nc3cccc(S(=O)(=O)N4CCCCC4)c3)CC2=O)c1C (centres undefined),·,·,0.9,2.2,·,2.0,-3.3,98.0
CCOC(=O)C1(C)C=C(Nc2ccc(OC)cc2)C(=O)N1c1ccc(OC)cc1 (centres undefined),2.4,2.4,2.6,5.2,0.44,2.0,·,·
Cc1ccnc(NC(=O)CCS(=O)(=O)c2ccccc2)c1,·,·,8.3,-0.6,·,14.0,8.1,97.3
Cc1cc2c(c(=O)n1C1CC1)C(c1cccc(Cl)c1)C(C#N)=C(N)O2 (centres undefined),0.3,1.1,-0.2,1.1,-0.61,93.0*,3.1,100.2
C[C@H](CO)N1C[C@H](C)[C@@H](CN(C)S(=O)(=O)c2ccccc2F)Oc2ncc(C#Cc3cccnc3)cc2C1=O,·,·,0.1,-0.6,·,·,·,·
Cc1ccc(C(=O)Nc2cccc(-c3ccc(N4CCOCC4)nn3)c2)cc1C,·,·,-10.9,-2.4,·,0.0,-0.4,96.2
O=C(c1ccc(=O)oc1)N1CCCc2ccccc21,-0.5,-1.4,0.5,5.8,0.47,42.0*,6.9,106.2
CC(C)(C)c1nnc(NC(=O)CCS(=O)(=O)c2ccccc2)s1,·,·,2.7,-0.8,·,6.0,0.9,96.7

# Screens (PubChem BioAssay)
